Measured values as given in ChEMBL document CHEMBL3817823 (J Med Chem, 2016).
Activity calls are given as the source filed them. The calls are words filed in the database; no cut-off is given here.

Tests used:
Mus musculus = assay: In vivo inhibition of SMYD2 expressed in human KYSE-150 cells xenografted in BALB/c nude mouse assessed as suppression of AHNAK methylation at 30 to 100 mg/kg, po administered qd for 3 days by dot-blot analysis; assay type: functional, organism-based
Procedure, shortened: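 Mice with subcutaneous KYSE-150 tumor xenografts dosed orally once daily for 3 days (vehicle PEG 400/water 8:2), n = 12 per group; tumors then harvested and AHNAK methylation measured ex vivo by dot blot with SY46 antibody; group means ± SD, Student's t test versus vehicle.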

[1] = target: Protein arginine N-methyltransferase 7 (Homo sapiens) (UniProt Q9NVM4); assay: Inhibition of PRMT7 (unknown origin) at 1 to 50 uM by scintillation proximity assay
[2] = target: Histone-lysine N-methyltransferase SUV39H1 (Homo sapiens) (UniProt O43463); assay: Inhibition of SUV39H1 (unknown origin) at 1 to 50 uM by scintillation proximity assay
[3] = target: Histone-lysine N-methyltransferase EHMT2 (Homo sapiens) (UniProt Q96KQ7); assay: Inhibition of G9A (unknown origin) at 1 to 50 uM by scintillation proximity assay
Sequence of Histone-lysine N-methyltransferase EHMT2 (Homo sapiens) (Q96KQ7 whole entry): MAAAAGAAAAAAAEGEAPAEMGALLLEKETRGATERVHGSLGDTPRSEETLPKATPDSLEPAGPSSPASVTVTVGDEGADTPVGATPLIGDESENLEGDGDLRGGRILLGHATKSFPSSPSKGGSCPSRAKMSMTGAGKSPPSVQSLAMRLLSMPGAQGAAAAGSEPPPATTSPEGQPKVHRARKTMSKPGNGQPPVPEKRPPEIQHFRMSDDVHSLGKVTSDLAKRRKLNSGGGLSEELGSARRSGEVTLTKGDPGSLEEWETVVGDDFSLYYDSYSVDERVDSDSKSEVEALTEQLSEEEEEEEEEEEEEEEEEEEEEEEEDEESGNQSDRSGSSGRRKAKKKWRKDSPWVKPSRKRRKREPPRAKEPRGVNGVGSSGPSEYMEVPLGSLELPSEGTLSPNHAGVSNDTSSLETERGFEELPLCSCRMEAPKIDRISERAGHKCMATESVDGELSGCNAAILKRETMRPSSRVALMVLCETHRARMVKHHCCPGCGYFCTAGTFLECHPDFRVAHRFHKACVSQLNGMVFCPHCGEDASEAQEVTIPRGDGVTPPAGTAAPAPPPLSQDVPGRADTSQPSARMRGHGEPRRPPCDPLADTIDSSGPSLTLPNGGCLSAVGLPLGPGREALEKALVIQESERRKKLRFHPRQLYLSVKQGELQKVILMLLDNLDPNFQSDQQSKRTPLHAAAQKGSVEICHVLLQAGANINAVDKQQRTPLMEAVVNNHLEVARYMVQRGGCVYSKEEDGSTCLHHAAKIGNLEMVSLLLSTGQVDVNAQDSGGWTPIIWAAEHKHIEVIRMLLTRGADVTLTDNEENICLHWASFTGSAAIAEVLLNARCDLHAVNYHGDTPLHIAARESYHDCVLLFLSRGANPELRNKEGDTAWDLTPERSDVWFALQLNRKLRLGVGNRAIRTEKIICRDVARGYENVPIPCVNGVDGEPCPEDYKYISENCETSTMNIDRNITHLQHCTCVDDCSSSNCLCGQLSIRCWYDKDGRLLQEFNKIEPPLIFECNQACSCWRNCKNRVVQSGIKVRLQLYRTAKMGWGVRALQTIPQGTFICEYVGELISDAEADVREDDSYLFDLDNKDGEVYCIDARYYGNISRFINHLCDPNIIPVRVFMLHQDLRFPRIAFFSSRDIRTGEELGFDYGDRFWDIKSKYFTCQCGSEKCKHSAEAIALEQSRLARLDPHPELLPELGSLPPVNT

Sequence of Protein arginine N-methyltransferase 7 (Homo sapiens) (Q9NVM4 whole entry): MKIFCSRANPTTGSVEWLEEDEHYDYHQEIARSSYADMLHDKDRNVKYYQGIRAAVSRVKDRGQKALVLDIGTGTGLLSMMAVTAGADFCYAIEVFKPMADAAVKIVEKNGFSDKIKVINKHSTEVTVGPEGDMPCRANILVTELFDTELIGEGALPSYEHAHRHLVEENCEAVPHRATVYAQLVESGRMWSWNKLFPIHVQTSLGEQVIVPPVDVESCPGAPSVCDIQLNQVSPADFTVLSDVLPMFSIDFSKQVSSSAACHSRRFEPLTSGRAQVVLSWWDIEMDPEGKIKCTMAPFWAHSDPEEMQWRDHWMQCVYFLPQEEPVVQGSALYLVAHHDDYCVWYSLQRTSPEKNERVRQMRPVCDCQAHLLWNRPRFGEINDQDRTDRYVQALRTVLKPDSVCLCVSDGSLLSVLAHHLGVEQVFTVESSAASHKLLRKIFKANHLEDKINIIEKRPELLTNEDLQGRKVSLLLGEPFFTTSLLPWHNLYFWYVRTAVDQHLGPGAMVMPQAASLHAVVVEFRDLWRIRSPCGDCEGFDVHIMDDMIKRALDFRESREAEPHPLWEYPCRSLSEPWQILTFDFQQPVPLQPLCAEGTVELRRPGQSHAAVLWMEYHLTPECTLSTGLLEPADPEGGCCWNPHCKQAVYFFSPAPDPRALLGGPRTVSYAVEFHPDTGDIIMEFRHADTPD
Sequence of Histone-lysine N-methyltransferase SUV39H1 (Homo sapiens) (O43463 whole entry): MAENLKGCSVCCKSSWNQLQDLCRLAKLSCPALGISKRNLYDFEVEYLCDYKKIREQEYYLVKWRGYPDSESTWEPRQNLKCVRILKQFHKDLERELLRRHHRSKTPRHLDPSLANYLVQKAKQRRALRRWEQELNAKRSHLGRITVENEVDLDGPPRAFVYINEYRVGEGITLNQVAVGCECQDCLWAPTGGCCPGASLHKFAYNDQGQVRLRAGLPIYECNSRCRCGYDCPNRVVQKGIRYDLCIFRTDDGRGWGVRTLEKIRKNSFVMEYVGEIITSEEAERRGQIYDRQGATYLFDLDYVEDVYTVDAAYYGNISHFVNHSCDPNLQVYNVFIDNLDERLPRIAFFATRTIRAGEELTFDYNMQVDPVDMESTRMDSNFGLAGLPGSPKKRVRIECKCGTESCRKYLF

In the case of CCN(C(=O)CO)[C@H]1CN(/C(=N\C#N)Nc2cccc(OC(F)F)c2)N=C1c1ccc(Cl)c(Cl)c1, the inhibition (Mus musculus) was “Active”, the inhibition [1] was “inactive” and the inhibition [2] was “inactive”. The inhibition [3] was “inactive”.
